Experimental data taken from ChEMBL document CHEMBL1126849, “Synthesis of A-ring fluorinated derivatives of (17 alpha,20E/Z)-[125I]iodovinylestradiols: effect on receptor binding and receptor-mediated target tissue uptake” (J Med Chem, 1993).

What was measured:
Details in all cases: in vivo
[1] = system: Rattus norvegicus; test: Biodistribution in liver of Immature Female rat after 3 hour administration of 3 micro Ci (111 kBq) in the absence of 60 microg estradiol; type: ADME, organism-based
Outline: (§1)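 Immature female Long Evans rats (21–24 days, 45–70 g), unanesthetized in retention cages, given 3 µCi (111 kBq) 125I-labeled steroid i.v. via lateral tail vein. Vehicle was ethanol diluted in saline containing 1% Tween-80, giving 9% ethanol final. The blocking group received 60 µg unlabeled estradiol co-injected. Rats were killed under ether by axillary bleeding, and tissues were KCl-washed and gamma-counted. Data are %ID/g, mean ± SE, n=3–5.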

[2] = system: Rattus norvegicus; test: Biodistribution in liver of Immature Female rat after 5 hour administration of 3 micro Ci (111 kBq) in the absence of 60 microg estradiol; type: ADME, organism-based; outline: as §1
[3] = system: Rattus norvegicus; test: Biodistribution in lungs of Immature Female rat after 1 hr administration of 3 micro Ci (111 kBq) in the absence of 60 microg estradiol; type: ADME, organism-based, Lung; outline: as §1
[4] = system: Rattus norvegicus; test: Biodistribution in spleen of Immature Female rat after 3 hour administration of 3 micro Ci (111 kBq) in the absence of 60 microg estradiol; type: ADME, organism-based
Outline: (§2)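 Immature female Long Evans rats (21–24 days, 45–70 g), three to five per group, given 125I-labeled steroid (3 μCi, 111 kBq) by lateral tail vein without anesthesia. Vehicle: ethanol diluted in saline with 1% Tween-80, final ethanol 9%, 0.22 μm filtered. +E2 groups received 60 μg unlabeled estradiol co-injected. Killed under ether at set times; tissues KCl-washed, blotted, weighed, gamma counted; %ID/g, mean with SE.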

[5] = system: Rattus norvegicus; test: Biodistribution in muscle of Immature Female rat after 1 hr administration of 3 micro Ci (111 kBq) in the absence of 60 microg estradiol; type: ADME, organism-based, Muscle tissue; outline: as §2
[6] = system: Rattus norvegicus; test: Biodistribution in kidney of Immature Female rat after 3 hour administration of 3 micro Ci (111 kBq) in the absence of 60 microg estradiol; type: ADME, organism-based; outline: as §1
[7] = system: Rattus norvegicus; test: Biodistribution in liver of Immature Female rat after 1 hr administration of 3 micro Ci (111 kBq) in the presence of (+E2); type: ADME, organism-based; outline: as §1
[8] = system: Rattus norvegicus; test: Biodistribution in thyroid of Immature Female rat after 3 hour administration of 3 micro Ci (111 kBq) in the absence of 60 microg estradiol; type: ADME, organism-based, Thyroid gland; outline: as §2
[9] = system: Rattus norvegicus; test: Biodistribution in thyroid of Immature Female rat after 12 hour administration of 3 micro Ci (111 kBq) in the absence of 60 microg estradiol; type: ADME, organism-based, Thyroid gland; outline: as §2
[10] = system: Rattus norvegicus; test: Biodistribution in uterus / blood of Immature Female rat after 1 hr administration of 3 micro Ci (111 kBq) in the absence of 60 microg estradiol; type: ADME, organism-based
Outline: (§3)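 Same in vivo procedure: immature female Long Evans rats (21–24 days), three to five per group, 3 μCi (111 kBq) tracer i.v. via tail vein in 9% ethanol/saline/1% Tween-80, ± 60 μg estradiol co-injected at 1 h. Uterus %ID/g (gamma counting) divided by blood, or by nontarget organ (muscle, spleen, lungs), %ID/g to give ratios.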

[11] = system: Rattus norvegicus; test: Biodistribution in thyroid of Immature Female rat after 1 hr administration of 3 micro Ci (111 kBq) in the presence of (+E2); type: ADME, organism-based, Thyroid gland; outline: as §2
[12] = system: Rattus norvegicus; test: Biodistribution in thyroid of Immature Female rat after 1 hr administration of 3 micro Ci (111 kBq) in the absence of 60 microg estradiol; type: ADME, organism-based, Thyroid gland; outline: as §2
[13] = system: Rattus norvegicus; test: Biodistribution in uterus / blood of Immature Female rat after 5 hour administration of 3 micro Ci (111 kBq) in the absence of 60 microg estradiol; type: ADME, organism-based; outline: as §3
[14] = system: Rattus norvegicus; test: Biodistribution in fat of Immature Female rat after 12 hour administration of 3 micro Ci (111 kBq) in the absence of 60 microg estradiol; type: ADME, organism-based, Adipose tissue; outline: as §1
[15] = system: Rattus norvegicus; test: Biodistribution in lungs of Immature Female rat after 5 hour administration of 3 micro Ci (111 kBq) in the absence of 60 microg estradiol; type: ADME, organism-based, Lung; outline: as §1
[16] = system: Rattus norvegicus; test: Biodistribution in muscle of Immature Female rat after 5 hour administration of 3 micro Ci (111 kBq) in the absence of 60 microg estradiol; type: ADME, organism-based, Muscle tissue; outline: as §2
[17] = system: Rattus norvegicus; test: Biodistribution in uterus of Immature Female rat after 1 hr administration of 3 micro Ci (111 kBq) in the presence of (+E2); type: ADME, organism-based
Outline: (§4)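 Immature female Long Evans rats (21–24 days, 45–70 g), 3–5 per group, unanesthetized in retention cages, given 3 μCi (111 kBq) 125I-labeled steroid by lateral tail vein. Vehicle: ethanol diluted with saline containing 1% Tween-80, final ethanol 9%. +E2 group co-injected 60 μg unlabeled estradiol (1 h only). Killed under ether; tissues KCl-washed, weighed, gamma-counted. Output: %ID/g (mean, SE) and uterus to blood or nontarget (muscle, spleen, lungs) ratios.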

[18] = system: Rattus norvegicus; test: Biodistribution in spleen of Immature Female rat after 5 hour administration of 3 micro Ci (111 kBq) in the absence of 60 microg estradiol; type: ADME, organism-based; outline: as §2
[19] = system: Rattus norvegicus; test: Biodistribution in blood of Immature Female rat after 3 hour administration of 3 micro Ci (111 kBq) in the absence of 60 microg estradiol; type: ADME, organism-based; outline: as §1
[20] = system: Rattus norvegicus; test: Biodistribution in muscle of Immature Female rat after 3 hour administration of 3 micro Ci (111 kBq) in the absence of 60 microg estradiol; type: ADME, organism-based, Muscle tissue; outline: as §2
[21] = system: Rattus norvegicus; test: Biodistribution in lungs of Immature Female rat after 12 hour administration of 3 micro Ci (111 kBq) in the absence of 60 microg estradiol; type: ADME, organism-based, Lung; outline: as §1
[22] = system: Rattus norvegicus; test: Biodistribution in fat of Immature Female rat after 1 hr administration of 3 micro Ci (111 kBq) in the presence of (+E2); type: ADME, organism-based, Adipose tissue; outline: as §1
[23] = system: Rattus norvegicus; test: Biodistribution in kidney of Immature Female rat after 12 hour administration of 3 micro Ci (111 kBq) in the absence of 60 microg estradiol; type: ADME, organism-based; outline: as §1
[24] = system: Rattus norvegicus; test: Biodistribution in uterus / spleen, muscle, lungs of Immature Female rat after 1 hr administration of 3 micro Ci (111 kBq) in the presence of (+E2); type: ADME, organism-based; outline: as §3
[25] = system: Rattus norvegicus; test: Biodistribution in uterus / spleen, muscle, lungs of Immature Female rat after 3 hour administration of 3 micro Ci (111 kBq) in the absence of 60 microg estradiol; type: ADME, organism-based; outline: as §3
[26] = system: Rattus norvegicus; test: Biodistribution in kidney of Immature Female rat after 5 hour administration of 3 micro Ci (111 kBq) in the absence of 60 microg estradiol; type: ADME, organism-based; outline: as §1
[27] = system: Rattus norvegicus; test: Biodistribution in lungs of Immature Female rat after 3 hour administration of 3 micro Ci (111 kBq) in the absence of 60 microg estradiol; type: ADME, organism-based, Lung; outline: as §1
[28] = system: Rattus norvegicus; test: Biodistribution in uterus of Immature Female rat after 1 hr administration of 3 micro Ci (111 kBq) in the absence of 60 microg estradiol; type: ADME, organism-based; outline: as §4
[29] = system: Rattus norvegicus; test: Biodistribution in liver of Immature Female rat after 1 hr administration of 3 micro Ci (111 kBq) in the absence of 60 microg estradiol; type: ADME, organism-based; outline: as §1
[30] = system: Rattus norvegicus; test: Biodistribution in uterus of Immature Female rat after 12 hour administration of 3 micro Ci (111 kBq) in the absence of 60 microg estradiol; type: ADME, organism-based; outline: as §4
[31] = system: Rattus norvegicus; test: Biodistribution in uterus of Immature Female rat after 3 hour administration of 3 micro Ci (111 kBq) in the absence of 60 microg estradiol; type: ADME, organism-based; outline: as §4
[32] = system: Rattus norvegicus; test: Biodistribution in liver of Immature Female rat after 12 hour administration of 3 micro Ci (111 kBq) in the absence of 60 microg estradiol; type: ADME, organism-based; outline: as §1

Row | SMILES | ID/g [1] | ID/g [2] | ID/g [3] | ID/g [4] | ID/g [5] | ID/g [6] | ID/g [7] | ID/g [8] | ID/g [9] | uterus/blood ratio [10] | ID/g [11] | ID/g [12] | ID/g [13] | ID/g [14] | ID/g [15] | ID/g [16] | ID/g [17] | ID/g [18] | ID/g [19] | ID/g [20] | other results
1 | CO[C@H]1C[C@@]2(C)[C@@H](CC[C@@]2(O)/C=C/I)[C@@H]2CCc3c(ccc(O)c3F)[C@H]21 | 2.65% | 2.72% | 1.07% | 0.48% | 0.98% | 1.3% | 3.24% | 126% | 475% | 30.4 | 71% | 61% | 68.66% | 0.83% | 0.52% | 0.45% | 1.02% | 0.39% | 0.26% | 0.56% | ID/g [21]: 0.3%; ID/g [22]: 2.3%; ID/g [23]: 0.49%; ID/g [24]: 1.02%; ID/g [25]: 16.64%; ID/g [26]: 0.94%; ID/g [27]: 0.69%; ID/g [28]: 8.02%; ID/g [29]: 3.32%; ID/g [30]: 12.64%; ID/g [31]: 10.45%; ID/g [32]: 2.28%
2 | CO[C@H]1C[C@@]2(C)[C@@H](CC[C@@]2(O)/C=C\I)[C@@H]2CCc3cc(O)c(F)cc3[C@H]21 | 1.51% | 1.12% | 0.76% | 0.39% | 0.58% | 1.02% | 10.39% | 882% | 1899% | 15.7 | 170% | 217% | 27.8% | 0.13% | 0.35% | 0.29% | 0.94% | 0.38% | 0.45% | 0.38% | ID/g [21]: 0.13%; ID/g [22]: 4.78%; ID/g [23]: 0.29%; ID/g [24]: 0.64%; ID/g [25]: 21.65%; ID/g [26]: 0.71%; ID/g [27]: 0.54%; ID/g [28]: 8.36%; ID/g [29]: 2.04%; ID/g [30]: 6.45%; ID/g [31]: 9.59%; ID/g [32]: 0.65%
